Calls of active or inactive are those of the source. The rule behind the calls is not given here.
Legend:
MIA PaCa-2 = test: Antiproliferative activity against human MIA PaCa-2 cells assessed as reduction in cell viability incubated for 3 days by MTT assay; assay type: functional, cell-based; conditions: MIA PaCa-2, 72 h
Summary of the method: (§1)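 MTT assay. Cells were seeded at 3000–6000/well and incubated overnight, then exposed to compound or DMSO vehicle for 3 days in RPMI-1640 or DMEM with 10% FBS at 37 °C, 5% CO2. MTT (3 mg/ml) was added for 3 h at 37 °C, formazan was dissolved in DMSO and absorbance read at 570 nm. IC50 from three independent experiments, mean ± SD.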

[1] = molecular target: Signal transducer and activator of transcription 3 (Homo sapiens) (UniProt P40763); test: Inhibition of STAT3 phosphorylation in human BxPC-3 cells at 5 uM after 16 hrs by western blot analysis; assay type: cell-based
Summary of the method: (§2)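 Cells were seeded in 6-well plates (BxPC-3 500 × 10^3, MIA PaCa-2 200 × 10^3 cells/well) and exposed to compound for 16 h. Lysis was at 4 °C by sonication in Tris/NaCl/Triton/SDS buffer, pH 7.4, with protease and phosphatase inhibitors. Lysates were run on SDS-PAGE, transferred to PVDF and probed for STAT3, pSTAT3 and NQO1 with GAPDH as loading control. Immunoblots were imaged on an Odyssey system.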

[2] = molecular target: T1, Protein cereblon/Signal transducer and activator of transcription 3 (Homo sapiens, UniProt P40763+Q96SW2); test: Protac activity at CRBN/STAT3 in human BxPC-3 cells assessed as effect on STAT3 expression level at 0.1 to 5 uM incubated for 16 hrs by western blot analysis; assay type: cell-based; conditions: dose 0.1-5 µM
Summary of the method: (§3)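 BxPC-3 cells seeded at 500 × 10^3 per well in 6-well plates, treated 16 h. Sonication lysis at 4 °C in Tris/NaCl/Triton/SDS buffer pH 7.4 with protease and phosphatase inhibitors, BCA protein assay, SDS-PAGE, PVDF transfer. Probed for STAT3, pSTAT3 and NQO1 with GAPDH loading control; fluorescent secondary detection.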

BXPC-3 [3] = test: Antiproliferative activity against human BxPC-3 cells assessed as reduction in cell viability incubated for 3 days by MTT assay; assay type: functional, cell-based; conditions: BXPC-3, 72 h
HEK293 = test: Antiproliferative activity against human HEK293 cells assessed as reduction in cell viability incubated for 24 hrs by MTT assay; assay type: functional, cell-based; conditions: HEK293, 24 h
Summary of the method: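 HEK-293 cells were treated with compound for 24 h, in parallel with the luciferase reporter assay. Viability was read by MTT absorbance at 570 nm, and IC50 was taken from three independent experiments.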

BXPC-3 [4] = test: Reduction in NQO1 levels in human BxPC-3 cells at 2 uM incubated for 16 hrs by western blot analysis; assay type: functional, cell-based; summary of the method: as §3
[5] = molecular target: Protein cereblon/E3 ubiquitin-protein ligase ZFP91 (Homo sapiens, UniProt Q96SW2+Q96JP5); test: Protac activity at CRBN/ZFP91 in human BxPC-3 cells assessed as induction of ZF91 degradation at upto 3 uM incubated for 16 hrs by western blot analysis; assay type: cell-based; conditions: dose microM <=3, time 16.0 hrs
Summary of the method: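 BxPC-3 cells treated for 4, 16 or 24 h across a concentration series. ZFP91 immunoblotted against GAPDH; bands quantified by densitometry, DC50 calculated from dose-response curves of the densitometry.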

BXPC-3 [6] = test: Binding affinity to PDI in human BxPC-3 cells assessed as thermal stability by measuring shift in melting temperature at 100 uM measured after 1 hr by cellular thermal shift assay; assay type: cell-based
BXPC-3 [7] = test: Antiproliferative activity against human BxPC-3 cells harboring ZFP91siRNA assessed as reduction in cell viability incubated for 48 hrs by MTT assay; assay type: functional, cell-based; conditions: BXPC-3, 48 h
Summary of the method: (§4)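 BxPC-3 cells were transfected with ZFP91 siRNA or scrambled control siRNA using Lipofectamine RNAiMAX in Opti-MEM, 5 pmol siRNA per complex. Compound was added together with the siRNA complex.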

[8] = molecular target: NAD(P)H dehydrogenase [quinone] 1 (Homo sapiens) (UniProt P15559); test: Binding affinity to NQO1 in human BxPC-3 cells assessed as thermal stability by measuring shift in melting temperature at 100 uM measured after 1 hr by cellular thermal shift assay; assay type: cell-based
BXPC-3 [9] = test: Inhibition of colony formation in human BxPC-3 cells assessed as reduction in colony formation at 0.06 to 0.5 uM incubated for 7 to 10 days in presence of NQO1 inhibitor dicoumarol; conditions: dose 0.06-0.5 µM
BXPC-3 [10] = test: Antiproliferative activity against ZFP91 knockdown human BxPC-3 cells assessed as reduction in cell viability incubated for 48 hrs by MTT assay; assay type: functional, cell-based; conditions: BXPC-3, 48 h; summary of the method: as §4
[11] = molecular target: T1, Protein cereblon/Signal transducer and activator of transcription 3; test: Protac activity at CRBN/STAT3 in human BxPC-3 cells assessed as decrease in STAT3 expression level after 12 hrs by western blot analysis; assay type: cell-based
[12] = molecular target: T1, Protein cereblon/Signal transducer and activator of transcription 3; test: Protac activity at CRBN/STAT3 in human BxPC-3 cells assessed as effect on STAT3 expression level at 0.5 uM incubated for 16 hrs by western blot analysis; assay type: cell-based; summary of the method: as §3
[13] = molecular target: Signal transducer and activator of transcription 3 (Homo sapiens) (UniProt P40763); test: Inhibition of STAT3 phosphorylation in human BxPC-3 cells at 0.5 uM after 16 hrs by western blot analysis; assay type: cell-based; summary of the method: as §2
[14] = molecular target: T1, Protein cereblon/Signal transducer and activator of transcription 3; test: Protac activity at CRBN/STAT3 in human OVCAR-3 cells assessed as depletion of STAT3 at 2 to 20 uM after 12 hrs by western blot analysis; assay type: cell-based; conditions: dose 2-20 µM
[15] = molecular target: T1, Protein cereblon/Signal transducer and activator of transcription 3; test: Protac activity at CRBN/STAT3 in human BxPC-3 cells assessed as induction of STAT3 degradation at 1 to 5 uM after 12 hrs in presence of proteasome inhibitor bortezomib by western blot analysis; assay type: cell-based; conditions: dose 1-5 µM
[16] = molecular target: T1, Protein cereblon/Signal transducer and activator of transcription 3; test: Protac activity at CRBN/STAT3 in human OVCAR-3 cells assessed as induction of STAT3 degradation at 1 to 20 uM incubated for 12 hrs in presence of competitive CRBN ligand pomalidomide by western blot analysis; assay type: cell-based; conditions: dose 1-20 µM
[17] = molecular target: Protein cereblon/Signal transducer and activator of transcription 1-alpha/beta (Homo sapiens) (UniProt P42224+Q96SW2); test: Protac activity at CRBN/STAT1 in human OVCAR-3 cells assessed as decrease in STAT1 expression levels at 2 to 20 uM after 12 hrs by western blot analysis; assay type: cell-based; conditions: dose 2-20 µM
OVCAR-3 = test: Antiproliferative activity against human OVCAR-3 cells assessed as reduction in cell viability incubated for 3 days by MTT assay; assay type: functional, cell-based; conditions: OVCAR-3, 72 h; summary of the method: as §1
[18] = molecular target: T1, Protein cereblon/Signal transducer and activator of transcription 3; test: Protac activity at CRBN/STAT3 in human OVCAR-3 cells assessed as decrease in STAT3 expression at 2 to 10 uM incubated for 24 hrs in presence of proteasome inhibitor MG132 by western blot analysis; assay type: cell-based; conditions: dose 2-10 µM
[19] = test system: G1 to S phase transition protein 1 homolog GSPT1 (Homo sapiens); test: Protac activity at CRBN/STAT3 in human BxPC-3 cells assessed as effect on GSPT1 protein expression level at 1 to 10 uM incubated for 16 hrs by western blot analysis; conditions: dose 1-10 µM
[20] = molecular target: T1, Protein cereblon/Signal transducer and activator of transcription 3; test: Protac activity at CRBN/STAT3 in human OVCAR-3 cells assessed as decrease in STAT3 phosphorylation at 2 to 20 uM after 6 hrs by western blot analysis; assay type: cell-based; conditions: dose 2-20 µM
BXPC-3 [21] = test: Reduction in NQO1 levels in human BxPC-3 cells at 1 to 10 uM incubated for 16 hrs by western blot analysis; assay type: functional, cell-based; conditions: dose 1-10 µM; summary of the method: as §3
[22] = Selectivity index, ratio of IC50 for antiproliferative activity against STAT3 knockout human OVCAR-3 cells to IC50 for wild type human OVCAR-3 cells; assay type: functional

SMILES	IC50 (MIA PaCa-2) [µM]	IC50 (BXPC-3 [3]) [µM]	IC50 (HEK293) [µM]	further results
CN1C(=O)CCC(N2C(=O)c3cccc(NCCCCCC4CCN(CCNC(=O)c5cc6c(o5)C(=O)c5ccccc5C6=O)CC4)c3C2=O)C1=O (configuration not stated)	2.7	3.4	> 30	inhibition [1]: Active; Activity [2]: inactive
O=C1CCC(N2C(=O)c3cccc(NCCCCNC(=O)c4cc5c(o4)C(=O)c4ccccc4C5=O)c3C2=O)C(=O)N1 (configuration not stated)	1.6	4.1	–	–
O=C1CCC(N2C(=O)c3cccc(OCCCCNC(=O)c4cc5c(o4)C(=O)c4ccccc4C5=O)c3C2=O)C(=O)N1 (configuration not stated)	2	4.2	> 10	–
CC(=O)c1cc2c(o1)C(=O)c1ccccc1C2=O [NAPABUCASIN]	1.2	1.4	10.4	inhibition (BXPC-3 [4]): Active; Activity [5]: inactive; Activity (BXPC-3 [6]): Active; IC50 (BXPC-3 [7]): 1.3 µM; Activity [8]: Active; inhibition (BXPC-3 [9]): Active; IC50 (BXPC-3 [10]): 1.8 µM; DC50 [11]: 2.1 µM
O=C(COc1cccc2c1C(=O)N(C1CCC(=O)NC1=O)C2=O)NCCCCNC(=O)c1cc2c(o1)C(=O)c1ccccc1C2=O (configuration not stated)	10.5	23.8	> 30	–
O=C1CCC(N2C(=O)c3cccc(NCCCCCCNC(=O)c4cc5c(o4)C(=O)c4ccccc4C5=O)c3C2=O)C(=O)N1 (configuration not stated)	3	4.2	–	–
O=C1CCC(N2C(=O)c3cccc(NCCOCCNC(=O)c4cc5c(o4)C(=O)c4ccccc4C5=O)c3C2=O)C(=O)N1 (configuration not stated)	2.6	4.6	–	–
O=C1CCC(N2Cc3c(CCCCCNC(=O)c4cc5c(o4)C(=O)c4ccccc4C5=O)cccc3C2=O)C(=O)N1 (configuration not stated)	6.4	13.8	–	–
O=C1CCC(N2C(=O)c3cccc(NCCCCCNC(=O)c4cc5c(o4)C(=O)c4ccccc4C5=O)c3C2=O)C(=O)N1 (configuration not stated)	1.8	3.2	> 10	–
O=C(NCCN1CCCCC1)c1cc2c(o1)C(=O)c1ccccc1C2=O	–	–	–	Activity [12]: inactive; inhibition [13]: Active
O=C1CCC(N2C(=O)c3cccc(OCCOCCOCCNC(=O)c4cc5c(o4)C(=O)c4ccccc4C5=O)c3C2=O)C(=O)N1 (configuration not stated)	3.8	8.2	–	–
O=C(COc1cccc2c1C(=O)N(C1CCC(=O)NC1=O)C2=O)NCCOCCOCCOCCNC(=O)c1cc2c(o1)C(=O)c1ccccc1C2=O (configuration not stated)	3.7	6	–	–
Cc1ncsc1-c1ccc(CNC(=O)[C@@H]2C[C@@H](O)CN2C(=O)[C@@H](NC(=O)COCCOCCNC(=O)c2cc3c(o2)C(=O)c2ccccc2C3=O)C(C)(C)C)cc1	14.5	> 30	> 30	–
Nc1cccc2c1C(=O)N(C1CCC(=O)NC1=O)C2=O (configuration not stated) [POMALIDOMIDE]	> 30	> 30	–	–
O=C1CCC(N2C(=O)c3ccc(NCCOCCOCCNC(=O)c4cc5c(o4)C(=O)c4ccccc4C5=O)cc3C2=O)C(=O)N1 (configuration not stated)	–	–	> 10	–
O=C1CCC(N2C(=O)c3cccc(NCCCNC(=O)c4cc5c(o4)C(=O)c4ccccc4C5=O)c3C2=O)C(=O)N1 (configuration not stated)	2.7	3.5	–	–
Cc1ncsc1-c1ccc(CNC(=O)[C@@H]2C[C@@H](O)CN2C(=O)[C@@H](NC(=O)COCCNC(=O)c2cc3c(o2)C(=O)c2ccccc2C3=O)C(C)(C)C)cc1	15.8	> 30	> 30	–
O=C1CCC(N2C(=O)c3cccc(NCCOCCOCCOCCOCCNC(=O)c4cc5c(o4)C(=O)c4ccccc4C5=O)c3C2=O)C(=O)N1 (configuration not stated)	4.4	10.1	> 10	–
O=C1CCC(N2C(=O)c3cccc(NCCNC(=O)c4cc5c(o4)C(=O)c4ccccc4C5=O)c3C2=O)C(=O)N1 (configuration not stated)	4	1.7	> 30	–
O=C(COc1cccc2c1C(=O)N(C1CCC(=O)NC1=O)C2=O)NCCOCCOCCNC(=O)c1cc2c(o1)C(=O)c1ccccc1C2=O (configuration not stated)	16.7	20.4	–	–
O=C1CCC(N2C(=O)c3cccc(NCCOCCOCCOCCOCCOCCOCCNC(=O)c4cc5c(o4)C(=O)c4ccccc4C5=O)c3C2=O)C(=O)N1 (configuration not stated)	5	7.5	10.8	–
O=C1CCC(N2C(=O)c3cccc(NCCN4CCN(CCNC(=O)c5cc6c(o5)C(=O)c5ccccc5C6=O)CC4)c3C2=O)C(=O)N1 (configuration not stated)	18.1	25.6	–	–
O=C1CCC(N2C(=O)c3cccc(NCCOCCOCCNC(=O)c4cc5c(o4)C(=O)c4ccccc4C5=O)c3C2=O)C(=O)N1 (configuration not stated)	1.3	4.3	–	Activity [14]: Active; Activity [15]: Active; Activity [16]: Active; Activity [17]: Active; IC50 (OVCAR-3): 0.3 µM; Activity [18]: Active; Activity [19]: inactive; Activity [20]: Active; DC50 [11]: 7.8 µM; Activity (BXPC-3 [21]): Active; Ratio IC50 [22]: >6
O=C1CCC(N2C(=O)c3cccc(C#CCCCNC(=O)c4cc5c(o4)C(=O)c4ccccc4C5=O)c3C2=O)C(=O)N1 (configuration not stated)	2.1	5.3	18.6	–
O=C1CCC(N2C(=O)c3cccc(NCCOCCOCCOCCNC(=O)c4cc5c(o4)C(=O)c4ccccc4C5=O)c3C2=O)C(=O)N1 (configuration not stated)	2.1	4.5	11.2	–
O=C1CCC(N2C(=O)c3cccc(NCCCC4CCN(CCNC(=O)c5cc6c(o5)C(=O)c5ccccc5C6=O)CC4)c3C2=O)C(=O)N1 (configuration not stated)	–	0.6	–	–
O=C1CCC(N2C(=O)c3cccc(NCCC4CCN(CCNC(=O)c5cc6c(o5)C(=O)c5ccccc5C6=O)CC4)c3C2=O)C(=O)N1 (configuration not stated)	1.1	1.1	–	–
O=C1CCC(N2Cc3c(NCCOCCOCCNC(=O)c4cc5c(o4)C(=O)c4ccccc4C5=O)cccc3C2=O)C(=O)N1 (configuration not stated)	13.7	–	> 30	–

Source: ChEMBL document CHEMBL4706672 (J Med Chem, 2021)
